Data set [1] in a line: Drug uptake in BALB/c mouse plasma at 20 mg/kg, po as 50% cyclodextrin formulation measured after 0.25 hrs by LC-MS method. The data set is classed as ADME, organism-based. The gist of the method:
(§1)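 BALB/c mice dosed either free (8% DMSO; 1 mg/kg IV or 20 mg/kg oral), or 20 mg/kg oral in 50% w/v hydroxypropyl-β-cyclodextrin, or 20 mg/kg oral in 25% cyclodextrins plus 50% PEG 400. Serial submandibular blood samples stored at -20°C. Plasma measured by isocratic LC-MS (acetonitrile:water 80:20, 0.2 ml/min), quantifier transition m/z 315.0>161.0.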

The nature of data set [2]: Cytotoxicity against human A549 cells assessed as cell growth by Cell titer-Glo assay. The format is cell-based. The gist of the method:
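A549 and WI-38 cells grown in DMEM with 10% v/v FCS, streptomycin 100 µg/ml and penicillin G 100 U/ml. Cell number read as cellular ATP by CellTiter-Glo luminescence. Growth 60–100% scored non-cytotoxic, 0–60% cytostatic, below 0 cytotoxic.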

Data set [3] can be described thus: Cytotoxicity against human THP1 cells by MTT assay. The format is cell-based. The conditions noted are these: THP-1 cells. The gist of the method: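 THP-1 cells differentiated to macrophages with PMA, viability read by colorimetric MTT. CC50 and NOAEL are the arithmetic mean of at least two independent determinations, each run in triplicate.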
For orientation: Tetrazolium dyes change colour on reduction, which living cells bring about.

Data set [4] is described as follows: Solubility of the compound in phosphate buffered saline with 50% DMSO measured after 18 hrs by UV-vis spectroscopic method. The data set is classed as physicochemical. The gist of the method: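 Saturated suspensions prepared at 100 µM in water, 100 µM in PBS, 200 µM in PBS + 10% DMSO and 10 mM in PBS + 50% DMSO. Held 18 h at 25°C, passed through a 0.2 µm filter, then quantified by UV-Vis absorbance at 312 nm using the calculated extinction coefficient.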

The subject of a further data set is Trypanosoma cruzi. Put plainly: Anti-parasitic activity against Trypanosoma cruzi Y promastigotes infected in HG39 cells at 10 uM by qPCR analysis relative to control. The format is functional, cell-based. The conditions noted are these: in the assay text read “trypomastigotes” for “promastigotes”. The gist of the method: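 Confluent HG39 cells (3 x 10^6 per well) infected at a 1:1 ratio with blood-derived T. cruzi Y strain trypomastigotes. Growth inhibition was read as parasite gDNA by TaqMan probe-based quantitative real-time PCR.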
A general note: Real-time PCR tracks product formation cycle by cycle.

The nature of data set [5]: Half-life in BALB/c mouse at 20 mg/kg, po as cyclodextrin formulation by LC-MS method. The conditions noted are these: in vivo. The data set is classed as ADME, organism-based. The gist of the method: as §1
Data set [6] in a line: Drug uptake in BALB/c mouse plasma at 20 mg/kg, po as 50% cyclodextrin formulation measured after 0.5 hrs by LC-MS method. The format is ADME, organism-based. The gist of the method: as §1
The nature of data set [7]: Drug uptake in BALB/c mouse plasma at 1 mg/kg, iv measured after 60 mins by LC-MS method. The data set is classed as ADME, organism-based. The gist of the method: as §1
The subject of the next data set is 786-0. Kind of data set: Mitochondrial toxicity in human 786-O cells at 10 uM by mitotracker red chloromethyl-Xrosamine staining based-uptake method relative to control. The data set is classed as cell-based. The conditions noted are these: 786-0, 10 µM. The gist of the method: (§2)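 786-O renal carcinoma cells kept in RPMI-1640 with 2 mM glutamine, 10% v/v FCS, streptomycin 100 µg/ml and penicillin G 100 U/ml. Mitochondrial toxicity monitored by MitoTracker Red CMXRos uptake with high-content imaging.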

A short description of data set [8]: Half-life in BALB/c mouse at 1 mg/kg, iv by LC-MS method. The format is ADME, organism-based. The conditions noted are these: in vivo. The gist of the method: as §1
Data set [9] in a line: Drug uptake in BALB/c mouse plasma at 1 mg/kg, iv measured after 180 mins by LC-MS method. The data set is classed as ADME, organism-based. The gist of the method: as §1
A short description of data set [10]: Drug uptake in BALB/c mouse plasma at 20 mg/kg, po as 50% cyclodextrin formulation measured after 24 hrs by LC-MS method. The data set is classed as ADME, organism-based. The gist of the method: as §1
The nature of data set [11]: Drug uptake in BALB/c mouse plasma at 1 mg/kg, iv measured after 45 mins by LC-MS method. The format is ADME, organism-based. The gist of the method:
as §1

Data set [12] can be described thus: Lipophilicity, log P of the compound. The format is physicochemical. The conditions noted are these: octanol/water.
Data set [13] can be described thus: Mitochondrial toxicity in human 786-O cells by mitotracker red chloromethyl-Xrosamine staining based-uptake method. The data set is classed as cell-based, 786-0. The gist of the method: as §2
Data set [14] can be described thus: Half-life in BALB/c mouse at 20 mg/kg, po by LC-MS method. The data set is classed as ADME, organism-based. The conditions noted are these: in vivo. The gist of the method:
as §1

Data set [15] is described as follows: Drug uptake in BALB/c mouse plasma at 20 mg/kg, po as cyclodextrin/PEG400 formulation measured after 0.75 hrs by LC-MS method. The format is ADME, organism-based. The gist of the method: as §1
Data set [16] in a line: Drug uptake in BALB/c mouse plasma at 20 mg/kg, po as cyclodextrin/PEG400 formulation measured after 3 hrs by LC-MS method. The format is ADME, organism-based. The gist of the method: as §1
The target in another data set is CYP2C9 (Homo sapiens, UniProt P11712). Kind of data set: Inhibition of human CYP2C9 expressed in baculovirus-infected insect cells at 10 uM using Luciferin-H as substrate in presence of NADPH by P450-Glo luminescence assay relative to control. The conditions noted are these: probe Luciferin-H.
Chain of CYP2C9 (P11712 whole entry): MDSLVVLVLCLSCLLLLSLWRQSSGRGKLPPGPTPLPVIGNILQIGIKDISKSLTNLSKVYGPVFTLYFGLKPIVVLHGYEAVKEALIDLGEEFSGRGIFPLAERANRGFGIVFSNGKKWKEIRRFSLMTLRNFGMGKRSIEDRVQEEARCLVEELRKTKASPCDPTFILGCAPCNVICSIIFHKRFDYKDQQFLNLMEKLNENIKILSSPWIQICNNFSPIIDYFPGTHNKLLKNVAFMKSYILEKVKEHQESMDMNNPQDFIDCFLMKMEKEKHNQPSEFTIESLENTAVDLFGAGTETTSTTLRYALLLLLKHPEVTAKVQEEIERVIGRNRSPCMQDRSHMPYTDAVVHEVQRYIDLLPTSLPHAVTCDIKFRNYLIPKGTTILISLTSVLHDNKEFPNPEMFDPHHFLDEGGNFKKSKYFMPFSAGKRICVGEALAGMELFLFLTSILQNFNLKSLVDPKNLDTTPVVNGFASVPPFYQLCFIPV
Data set [17] can be described thus: Drug uptake in BALB/c mouse plasma at 20 mg/kg, po as 50% cyclodextrin formulation measured after 1 hr by LC-MS method. The format is ADME, organism-based. The gist of the method: as §1
A further data set deals with Cytochrome P450 2D6 (Homo sapiens, UniProt P10635). Kind of data set: Inhibition of human CYP2D6 expressed in baculovirus-infected insect cells using Luciferin-ME EGE as substrate in presence of NADPH by P450-Glo luminescence assay. The data set is classed as ADME. The gist of the method: (§3)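 CYP enzymes as microsomal preparations from baculovirus-infected insect cells, run on the P450-Glo luminogenic substrate platform. A fall in light output indicates inhibition.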
Chain of Cytochrome P450 2D6 (P10635 whole entry): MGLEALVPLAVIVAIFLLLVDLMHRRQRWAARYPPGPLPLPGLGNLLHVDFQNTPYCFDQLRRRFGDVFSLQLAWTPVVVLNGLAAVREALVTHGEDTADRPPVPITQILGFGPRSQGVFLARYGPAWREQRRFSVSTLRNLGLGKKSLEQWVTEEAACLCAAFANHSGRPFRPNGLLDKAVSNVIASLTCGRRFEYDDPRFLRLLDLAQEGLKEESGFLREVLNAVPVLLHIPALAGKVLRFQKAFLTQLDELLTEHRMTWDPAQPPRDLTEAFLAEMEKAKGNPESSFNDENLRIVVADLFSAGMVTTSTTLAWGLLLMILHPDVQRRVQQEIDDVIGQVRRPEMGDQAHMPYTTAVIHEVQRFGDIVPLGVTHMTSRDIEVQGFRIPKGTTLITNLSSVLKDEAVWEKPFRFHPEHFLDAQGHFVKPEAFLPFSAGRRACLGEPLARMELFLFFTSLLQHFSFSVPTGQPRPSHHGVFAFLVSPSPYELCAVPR

Another data set has as its target Cytochrome P450 2C19 (Homo sapiens, UniProt P33261). Put plainly: Inhibition of human CYP2C19 expressed in baculovirus-infected insect cells using Luciferin-H EGE as substrate in presence of NADPH by P450-Glo luminescence assay. The data set is classed as ADME. The gist of the method:
as §3

Each structure is given as a SMILES string. In brackets after ≈: the same amount, converted by molar mass.

The term GI50 denotes the concentration giving 50% growth inhibition. As a reminder, the CC50 is the concentration giving 50% cytotoxicity. A lower CC50 goes with greater toxicity to the cells. For orientation: solubility means the dissolved amount per volume that the medium holds. A high value points to much dissolved substance. As usually defined, the inhibition is the share of the control response that was lost under treatment. In general, half-life refers to how long it takes for the measured level to halve. Read a high half-life as slow decline. By logP is commonly meant a log measure of how a compound divides between an organic and an aqueous phase. Higher therefore signals a more lipophilic compound. In general, IC50 refers to the midpoint of a concentration-inhibition curve.

Chain of Cytochrome P450 2C19 (P33261 whole entry): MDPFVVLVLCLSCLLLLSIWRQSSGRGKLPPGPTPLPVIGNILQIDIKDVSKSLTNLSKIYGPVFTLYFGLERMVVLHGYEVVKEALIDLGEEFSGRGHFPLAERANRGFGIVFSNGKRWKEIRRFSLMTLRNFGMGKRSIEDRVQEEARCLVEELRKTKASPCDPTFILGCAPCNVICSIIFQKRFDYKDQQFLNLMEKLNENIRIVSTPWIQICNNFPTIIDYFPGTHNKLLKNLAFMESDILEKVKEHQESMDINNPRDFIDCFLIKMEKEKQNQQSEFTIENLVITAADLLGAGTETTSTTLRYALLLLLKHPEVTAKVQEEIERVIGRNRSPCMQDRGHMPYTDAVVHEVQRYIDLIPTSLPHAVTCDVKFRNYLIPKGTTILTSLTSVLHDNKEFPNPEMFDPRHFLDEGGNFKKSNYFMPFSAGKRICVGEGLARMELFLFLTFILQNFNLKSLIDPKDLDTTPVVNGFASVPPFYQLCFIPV

With `COc1cccc(/C=C/C(=O)c2cc(OC)c(OC)cc2O)c1`, the concentration at 0.25 h in data set [1] stood at 1100 nM. In addition, in data set [2], the GI50 stood at 12.4 µM. For the same compound, in data set [3], it took 51 µM to reach half-maximal cytotoxicity (CC50). In data set [4], this compound returned a solubility at 18 h of 600 µM (≈ 189 µg/mL). The inhibition at 10 µM in the data set on Trypanosoma cruzi was 46%; at CYP2C9 it was 19%. For the same compound, the half-life in data set [5] is 36.7 min; in [8], 62.5 min; in data set [14], 12.6 min. Besides, the concentration at 0.5 h in data set [6] was 563 nM. For the same compound, the concentration at 1 h in data set [7] stood at 21 nM; in [17], 69 nM. The compound also had an Activity in the data set with 786-0 of 3.6%. Besides, the concentration at 3 h in data set [9] was 5 nM; in data set [16], 6 nM. The compound also returned a concentration at 24 h in [10] of 5 nM. In addition, the concentration at 0.75 h in data set [11] came out at 23 nM; in [15], 11 nM. In data set [12], this compound displayed a lipophilicity (logP) of 3.59. Besides, the IC50 in data set [13] was found to be 14.5 µM; on Cytochrome P450 2D6, 6.8 µM; at Cytochrome P450 2C19, 7.7 µM.

For the origin of these results see ChEMBL document CHEMBL3997782, “Methoxylated 2'-hydroxychalcones as antiparasitic hit compounds” (Eur J Med Chem, 2017).
